The campaign covered roughly 330,000 compounds. About 350 (0.11%) were called active.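 The calls were made as follows: active = activation more than six SD over the plate average, tested at 20 µM; inactive = the rest.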 What follows is part of a selection rich in actives, with near analogues and random picks from the rest.
Target: Apelin receptor (Homo sapiens) (UniProt P35414)
Test: agonists of human apelin receptor APJ, primary screen, CHO-K1 cells, PathHunter beta-arrestin, luminescence (AID 2520);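 also: 0% = DMSO alone and 100% = apelin-13 at 10 nM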
Settings: at 20 µM, active compounds read high, 0% DMSO wells, 100% apelin
Method in brief: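 Test system: CHO-K1 APJ beta-arrestin complementation cell line | Compound: Single test compound dose, 20 µM final, 1% DMSO | Incubation: Compound 90 min 25 °C, reagent 1 h | Measured by: beta-gal luminescence | Read-out basis: APJ–arrestin association signal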

Chain of Apelin receptor (Homo sapiens) (P35414 whole entry, looked up): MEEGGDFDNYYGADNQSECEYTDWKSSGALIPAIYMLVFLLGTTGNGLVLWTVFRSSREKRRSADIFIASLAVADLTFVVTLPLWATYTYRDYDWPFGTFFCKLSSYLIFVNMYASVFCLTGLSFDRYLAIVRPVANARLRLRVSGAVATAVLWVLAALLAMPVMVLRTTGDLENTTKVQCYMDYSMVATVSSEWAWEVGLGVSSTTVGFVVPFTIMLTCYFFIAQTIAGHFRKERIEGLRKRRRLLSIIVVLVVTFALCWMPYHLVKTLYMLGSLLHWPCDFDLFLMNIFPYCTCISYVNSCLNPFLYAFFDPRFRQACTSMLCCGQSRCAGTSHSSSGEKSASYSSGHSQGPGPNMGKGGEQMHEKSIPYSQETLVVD

Compound | activation
CCCc1ccc(OCc2ccc(C(=O)N/N=C/c3cccc([N+](=O)[O-])c3)o2)c(OC)c1 | 47.7% (active)
CCCn1c(=S)[nH]c2ccc(C(F)(F)F)cc21 | 0.385% (inactive)
Cc1[nH]c(C)c(S(=O)(=O)N2CCN(c3cccc(C(F)(F)F)c3)CC2)c1C(=O)N1CCCC1 | 0.662% (inactive)
COC(=O)Cc1cnc(NC(=O)CSc2nc(C(C)C)cc(=O)[nH]2)s1 | -1.9% (inactive)
CN(c1ccccc1)S(=O)(=O)c1ccc(Cl)c(C(=O)OCC(=O)N2CCOCC2)c1 | -4.02% (inactive)
CCc1ccccc1NC(=O)CN(C)C(=O)COc1ccc(C)nc1[N+](=O)[O-] | -1.82% (inactive)
COc1cc2c(cc1OC)C(=O)NCC(C)(C)O2 | -0.328% (inactive)
COc1ccc(NC(=O)CC(NC(C)c2ccccc2)C(=O)O)cc1 (stereo not given) | -1.25% (inactive)
O=S(=O)([N-]c1nc2ccccc2nc1-[n+]1ccc(Cc2ccccc2)cc1)c1ccc(Br)s1 | 3.3% (inactive)
Cn1ccnc1-c1nnn(-c2ccc(F)cc2)n1 | -4.89% (inactive)
O=C(CCCn1c(=O)c2sccc2n(CC(=O)NCC2CCCO2)c1=O)NCc1ccco1 (stereo not given) | -4.48% (inactive)
O=[N+]([O-])c1ccccc1N/N=C1\CCc2ccccc21 | -0.52% (inactive)
CCn1c(CSCc2c(Cl)cccc2Cl)n[nH]c1=S | -4.78% (inactive)
O=C(c1ccccc1)N1CCN(C(=O)c2cc3nc(-c4ccccc4)cc(C(F)(F)F)n3n2)CC1 | -0.488% (inactive)
CCOc1cc2[nH]c(=O)n(Cc3ccc(C(=O)NCCCN4CCCC4=O)cc3)c(=O)c2cc1OCC | 3.97% (inactive)
CCCCc1cc(=O)oc2c(C)c(OCC(=O)N3CCC(C(N)=O)CC3)ccc12 | -4.2% (inactive)
O=C(COc1ccc(Cl)cc1)NCCSc1ccccc1 | -1.87% (inactive)
CCc1ccc(CN(C)C(=O)CCc2nnc(-c3ccc(-c4ccccc4)cc3)o2)nc1 | -3.94% (inactive)
O=C(Nc1nnc(C2CC2)s1)C1=NN(C2CCS(=O)(=O)C2)C(=O)CC1 (stereo not given) | -2.11% (inactive)
COCn1c(C(O)c2ccccc2)cc2ccccc21 (stereo not given) | -2.04% (inactive)
O=C(Nc1ccc(F)c([N+](=O)[O-])c1)C1CC(=O)N(Cc2ccccc2)C1 (stereo not given) | -2.4% (inactive)
O=S(=O)(N1CCCCC1)N1CCNCC1 | 2.29% (inactive)
COc1ccc(NC(=O)CSc2nncc(=O)n2N)cc1OC | -6.25% (inactive)

Compound | activation
O=C(NC1CCCC1)C(NS(=O)(=O)c1ccc(Br)s1)c1ccccc1 (stereo not given) | 1.83% (inactive)
Cc1ccnc(NS(=O)(=O)c2ccc(NC(=O)c3ccc(S(=O)(=O)N(C)C)cc3)cc2)n1 | -2.66% (inactive)
COc1ccccc1CNC(=O)CN1CCC(n2cnc3cc(F)ccc32)CC1 | -0.106% (inactive)
O=C(CCS(=O)(=O)c1ccc2c(c1)NC(=O)CS2)NCc1ccccc1Cl | 0.174% (inactive)
CC(C)(C)Nc1c(N)c(=O)oc2ccccc12 | -1.36% (inactive)
CC1CN(C(=O)c2ccc3c(c2)OCO3)OC(c2ccccc2)O1 (stereo not given) | -2.94% (inactive)
CN(C(=O)CN1C(=O)NC(C)(CCc2ccccc2)C1=O)c1ccccc1 (stereo not given) | -2.66% (inactive)
COc1cccc(OC)c1CN(C)C(=O)c1cnccc1C(F)(F)F | -2.03% (inactive)
O=C(NCCc1ccc(Cl)cc1)C1CCCN1C(=O)NCc1ccccc1 (stereo not given) | 0.456% (inactive)
CC[C@@]1(C(=O)OC)N[C@H](CN(C)C(C)=O)[C@@H]2C(=O)N(C)C(=O)[C@@H]21 | -1.38% (inactive)
COCCCNC(=S)N(CCN(C)C)Cc1cc2cc3c(cc2[nH]c1=O)OCCO3 | -4.21% (inactive)
COCCn1nnnc1CN1CCC(NC(=O)Nc2cccc(OC)c2)CC1 | -0.645% (inactive)
Cc1ccc(C(=O)O)cc1-c1ccc(/C=C2\SC(=O)N(CC(=O)Nc3ccc4c(c3)OCO4)C2=O)o1 | 0.103% (inactive)
Cc1ccccc1-n1nnc2c(=O)oc3ccccc3c21 | 10.2% (active)
CN(CC(=O)NCCc1ccc(S(N)(=O)=O)cc1)CC(=O)Nc1ccc(Cl)cc1 | -2.04% (inactive)
Cc1cc(C(=O)OCC(=O)N2C(C)CCCC2C)c2ccccc2n1 (stereo not given) | -2.15% (inactive)
CCCN(c1ccc(C(C)C)cc1)S(=O)(=O)c1c(C)[nH]c(=O)[nH]c1=O | -2.76% (inactive)
CC(=O)N1c2ccc(S(=O)(=O)N3CCCC(C(=O)Nc4cccc(Cl)c4)C3)cc2CC1C (stereo not given) | -0.333% (inactive)
CC1(C(=O)NNC(=S)NCC2CCCO2)CC1(Cl)Cl (stereo not given) | -1.22% (inactive)
COc1ccccc1Oc1ccc(N2CC(C(=O)OCC(=O)c3ccc(F)cc3)CC2=O)cc1 (stereo not given) | -2.79% (inactive)
Cc1cccc(NC(=O)c2sc3nc(N4CCOCC4)c4c(c3c2N)CCCC4)c1 | -11.8% (inactive)
CN(C)c1ccc(C(CC(=O)O)C(=O)O)cc1 (stereo not given) | -1.37% (inactive)
O=C1CCC(=O)N1c1ccc(NCCc2ccccc2F)c([N+](=O)[O-])c1 | -3.51% (inactive)

Compound | activation
CCCS(=O)(=O)N1CCN=C1SCc1cccc(F)c1 | 2.13% (inactive)
Cc1ccc(NS(=O)(=O)c2c(C)[nH]c(C)c2C(=O)N2CCCCC2)c(C)c1 | -0.00146% (inactive)
Cc1ccc(S(=O)(=O)NCc2nc3ccccc3c(=O)n2N)cc1 | -0.607% (inactive)
COc1ccc2c(c1)N(C)/C(=C1/SC(=S)N(NC(C)=O)C1=O)S2 | -1.51% (inactive)
COc1ccc(CNS(=O)(=O)c2cc(-c3cc(C)no3)ccc2C(C)C)cc1 | 0.556% (inactive)
Cc1cc(C)nc(NC2=NCC(=O)N2c2ccc(Cl)cc2)n1 | -2.04% (inactive)
C=CCOc1ccc(C2/C(=C(\O)c3c(C)[nH]c(C(=O)OC)c3C)C(=O)C(=O)N2CCN(C)C)cc1 (stereo not given) | -0.14% (inactive)
O=C(N/N=C\C1CC=CCC1)c1ccc(Br)o1 (stereo not given) | 8.95% (inactive)
CCOc1cc2[nH]c(=S)n(CCCN3CCCC3=O)c(=O)c2cc1OCC | 23.3% (active)
CCn1c(-c2cccnc2Cl)nc2cc(C)c(C)cc21 | -1.12% (inactive)
CCc1ccc(CN2C(=O)c3ccccc3C2C(=O)NCC2CCCO2)cc1 (stereo not given) | 1.09% (inactive)
O=C(COC(=O)C12CC3CC(CC(O)(C3)C1)C2)NC12CC3CC(CC(C3)C1)C2 | -1.34% (inactive)
COc1cc(NC(=O)COC(=O)c2cc(S(=O)(=O)N3CCOCC3)ccc2F)cc(OC)c1 | -0.441% (inactive)
CC(=O)Nc1ccc(NC(=O)C(C)n2c3ccccc3c3nc(=O)cc(C)n32)cc1 (stereo not given) | -3.18% (inactive)
CC(=O)NC(=S)Nc1ccc(NC(=O)c2cccnc2)cc1 | 3.75% (inactive)
CN(C)c1nc2n(c(=O)n1)CCO2 | -2.79% (inactive)
Cn1c(=O)cc(OCCCC(=O)N2CCN(c3ccccn3)CC2)c2ccccc21 | -3.56% (inactive)
CC(NC(=O)c1ccc(Cl)cc1)C(=O)N1CCCCC1 (stereo not given) | 0.246% (inactive)
CN1CCN(CCCCOc2ccccc2-c2ccccc2)CC1 | 3.27% (inactive)
Cc1ccc2nc(-c3ccc(NC(=O)c4cccnc4)cc3)oc2c1 | 14.6% (active)
CN(C)N1C(N)=C(C#N)C(c2ccc(Br)cc2)C2=C1CCCC2=O (stereo not given) | 0.53% (inactive)
Cc1cccc2cc(CN(Cc3cccs3)C(=S)NCc3ccco3)c(=O)[nH]c12 | -1.92% (inactive)
COc1cccc(N(CC(=O)NC2CCCC2)C(=O)Cn2nnc(-c3ccc(C)cc3)n2)c1 | 0.507% (inactive)

Compound | activation
Cc1ccc(O/C=C2\OC(=O)c3ccccc32)cc1 | -1.88% (inactive)
COc1ccc(C)cc1NC(=O)CSc1nnc(CC(=O)Nc2ccccc2F)n1C | -3.35% (inactive)
CCN1C(=O)c2cccc3c(S(=O)(=O)Nc4ccccc4O)ccc1c23 | 2.45% (inactive)
COc1ccccc1NC(=O)C1=C(C)Nc2nc3ccccc3n2C1c1cccs1 (stereo not given) | -1.44% (inactive)
CC(=O)NCC(=O)N1CCC(n2nccc2NC(=O)CCCc2ccccc2)CC1 | -2.51% (inactive)
O=c1ccc(-c2ccc(S(=O)(=O)Nc3ccccc3)o2)n[nH]1 | 2.43% (inactive)
Cc1cc(NC(=O)Nc2ccccc2[N+](=O)[O-])no1 | -0.224% (inactive)
Cc1ccc(-n2nc(N)c3c(=O)oc(N(C)C)nc32)cc1 | -1.59% (inactive)
COc1ccc(N2CCN(C(=O)c3ccccc3NC(=O)C3=C(C)OCCS3)CC2)cc1 | -4.76% (inactive)
CN1C(=O)c2ccccc2C(C(=O)NCCCN2CCCC2)C1c1c[nH]c2ccccc12 (stereo not given) | -1.97% (inactive)
O=C(OCCN1C(=O)c2ccccc2C1=O)Oc1ccccc1 | -1.77% (inactive)
O=C1NC(c2ccccc2)=NC1(Nc1ccccn1)C(F)(F)F (stereo not given) | 1.8% (inactive)
CC(C)=CCCC(C)CN1CCC(n2nccc2NC(=O)c2ccccc2)CC1 (stereo not given) | 1.47% (inactive)
CN(C)/C=C(\C#N)C(=O)c1cccnc1Oc1cccc(F)c1 | -4.09% (inactive)
COCC(=O)Nc1cc(C(=O)OC)cc(C(=O)OC)c1 | -0.719% (inactive)
CC1=C/C(=N\OS(=O)(=O)c2ccccc2)C=CC1=O | 40.6% (active)
Cc1ccc(N(C(=O)Cc2cccs2)C2C=CS(=O)(=O)C2)cc1Cl (stereo not given) | -2.42% (inactive)
Cc1ccc(NC(=O)CN(C)C(=O)c2cccc(S(=O)(=O)N3CCCC3)c2)cc1 | -1.65% (inactive)
CCN1CN(Cc2ccccc2)CNC1=S | -0.233% (inactive)
CCCc1nc(N2CCN(C)CC2)c2sc(=S)n(-c3ccccc3)c2n1 | -2.45% (inactive)
Cc1cc(C)c2[nH]c(=O)c(CN(Cc3ccccc3)C(=S)NCCCN(C)C)cc2c1 | 20.2% (active)

— PubChem BioAssay AID2520 (Sanford-Burnham Center for Chemical Genomics, 2010)
